# Measurements from ChEMBL document CHEMBL5058577, “EUbOPEN Chemogenomics Library 2 (Multiplex)” (2022).
# Tested on: U2OS
# Experiment: Multiplex assay against U2OS
# Assay type: toxicity, cell-based
# Settings: human
# Summary of the method: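 Live cells were stained at seeding with Hoechst33342, BioTracker Green Microtubule Cytoskeleton Dye, MitoTracker Red and Annexin V Alexa Fluor 680, then imaged on a CQ1 microscope at 37°C and 5% CO2 after compound addition. CellPathfinder machine-learning gating split cells into Hoechst high-intensity objects or normal cells. Normal cells were split into healthy, pyknosed or fragmented nuclei, and pyknosed cells into mitotic or apoptotic. Tubulin, mitochondrial-mass and membrane-permeability phenotypes are per cents of healthy-nucleus cells.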
# [1] = 12 h, 1 µM, compound concentration 1 uM, replicate 1
# [2] = 12 h, 1 µM, compound concentration 1 uM, replicate 2
# [3] = 12 h, 10 µM, compound concentration 10 uM, replicate 1
# [4] = 12 h, 10 µM, compound concentration 10 uM, replicate 2
# [5] = 24 h, 1 µM, compound concentration 1 uM, replicate 1
# [6] = 24 h, 1 µM, compound concentration 1 uM, replicate 2
# [7] = 24 h, 10 µM, compound concentration 10 uM, replicate 1
# [8] = 24 h, 10 µM, compound concentration 10 uM, replicate 2
# [9] = 48 h, 1 µM, compound concentration 1 uM, replicate 1
# [10] = 48 h, 1 µM, compound concentration 1 uM, replicate 2
# [11] = 48 h, 10 µM, compound concentration 10 uM, replicate 1
# [12] = 48 h, 10 µM, compound concentration 10 uM, replicate 2
structure (smiles),measurement,setting,value
CC[C@@H](C)Nc1nc(C)nc2c(-c3ccc(OC)nc3C)c(C)nn12 [PEXACERFONT],Population Apoptotic (%),[1],73%
same,Population Fragmented Nuclei (%),[1],24%
same,Population Healthy Nuclei (%),[1],66%
same,Population Hoechst High Intensity Objects (%),[1],3%
same,Population Membrane Permeable-Phenotype (%),[1],2%
same,Population Mitochondria Different-Phenotype (%),[1],3%
same,Population Mitotic Cells (%),[1],26%
same,Population Normal (%),[1],96%
same,Population Pyknosed Nuclei (%),[1],9%
same,Population Tubulin-Different-Phenotype (%),[1],2%
same,Total Cell Count,[1],258
same,Population Apoptotic (%),[2],87%
same,Population Fragmented Nuclei (%),[2],17%
same,Population Healthy Nuclei (%),[2],76%
same,Population Hoechst High Intensity Objects (%),[2],0%
same,Population Membrane Permeable-Phenotype (%),[2],1%
same,Population Mitochondria Different-Phenotype (%),[2],0%
same,Population Mitotic Cells (%),[2],12%
same,Population Normal (%),[2],99%
same,Population Pyknosed Nuclei (%),[2],5%
same,Population Tubulin-Different-Phenotype (%),[2],0%
same,Total Cell Count,[2],136
same,Population Apoptotic (%),[3],90%
same,Population Fragmented Nuclei (%),[3],26%
same,Population Healthy Nuclei (%),[3],64%
same,Population Hoechst High Intensity Objects (%),[3],1%
same,Population Membrane Permeable-Phenotype (%),[3],2%
same,Population Mitochondria Different-Phenotype (%),[3],1%
same,Population Mitotic Cells (%),[3],9%
same,Population Normal (%),[3],98%
same,Population Pyknosed Nuclei (%),[3],8%
same,Population Tubulin-Different-Phenotype (%),[3],1%
same,Total Cell Count,[3],265
same,Population Fragmented Nuclei (%),[4],21%
same,Population Healthy Nuclei (%),[4],70%
same,Population Membrane Permeable-Phenotype (%),[4],12%
same,Population Mitochondria Different-Phenotype (%),[4],7%
same,Population Mitotic Cells (%),[4],10%
same,Population Pyknosed Nuclei (%),[4],7%
same,Population Tubulin-Different-Phenotype (%),[4],4%
same,Total Cell Count,[4],128
same,Population Apoptotic (%),[5],80%
same,Population Fragmented Nuclei (%),[5],21%
same,Population Healthy Nuclei (%),[5],69%
same,Population Hoechst High Intensity Objects (%),[5],2%
same,Population Membrane Permeable-Phenotype (%),[5],5%
same,Population Mitochondria Different-Phenotype (%),[5],2%
same,Population Mitotic Cells (%),[5],20%
same,Population Normal (%),[5],97%
same,Population Pyknosed Nuclei (%),[5],8%
same,Population Tubulin-Different-Phenotype (%),[5],2%
same,Total Cell Count,[5],346
same,Population Apoptotic (%),[6],85%
same,Population Fragmented Nuclei (%),[6],16%
same,Population Healthy Nuclei (%),[6],75%
same,Population Membrane Permeable-Phenotype (%),[6],3%
same,Population Mitochondria Different-Phenotype (%),[6],6%
same,Population Mitotic Cells (%),[6],14%
same,Total Cell Count,[6],172
same,Population Apoptotic (%),[7],80%
same,Population Fragmented Nuclei (%),[7],21%
same,Population Healthy Nuclei (%),[7],71%
same,Population Hoechst High Intensity Objects (%),[7],2%
same,Population Membrane Permeable-Phenotype (%),[7],5%
same,Population Mitochondria Different-Phenotype (%),[7],3%
same,Population Mitotic Cells (%),[7],19%
same,Population Normal (%),[7],97%
same,Population Pyknosed Nuclei (%),[7],7%
same,Population Tubulin-Different-Phenotype (%),[7],4%
same,Total Cell Count,[7],307
same,Population Apoptotic (%),[8],92%
same,Population Fragmented Nuclei (%),[8],14%
same,Population Healthy Nuclei (%),[8],77%
same,Population Hoechst High Intensity Objects (%),[8],0%
same,Population Membrane Permeable-Phenotype (%),[8],7%
same,Population Mitotic Cells (%),[8],7%
same,Population Normal (%),[8],99%
same,Population Pyknosed Nuclei (%),[8],8%
same,Population Tubulin-Different-Phenotype (%),[8],3%
same,Total Cell Count,[8],159
same,Population Apoptotic (%),[9],88%
same,Population Fragmented Nuclei (%),[9],16%
same,Population Healthy Nuclei (%),[9],75%
same,Population Hoechst High Intensity Objects (%),[9],1%
same,Population Membrane Permeable-Phenotype (%),[9],3%
same,Population Mitochondria Different-Phenotype (%),[9],1%
same,Population Mitotic Cells (%),[9],11%
same,Population Normal (%),[9],98%
same,Population Pyknosed Nuclei (%),[9],7%
same,Population Tubulin-Different-Phenotype (%),[9],1%
same,Total Cell Count,[9],476
same,Population Apoptotic (%),[10],91%
same,Population Healthy Nuclei (%),[10],73%
same,Population Hoechst High Intensity Objects (%),[10],2%
same,Population Membrane Permeable-Phenotype (%),[10],5%
same,Population Mitochondria Different-Phenotype (%),[10],4%
same,Population Mitotic Cells (%),[10],8%
same,Population Normal (%),[10],97%
same,Population Pyknosed Nuclei (%),[10],9%
same,Population Tubulin-Different-Phenotype (%),[10],4%
same,Total Cell Count,[10],261
same,Population Apoptotic (%),[11],94%
same,Population Fragmented Nuclei (%),[11],17%
same,Population Healthy Nuclei (%),[11],74%
same,Population Hoechst High Intensity Objects (%),[11],1%
same,Population Membrane Permeable-Phenotype (%),[11],4%
same,Population Mitochondria Different-Phenotype (%),[11],1%
same,Population Mitotic Cells (%),[11],5%
same,Population Normal (%),[11],98%
same,Population Pyknosed Nuclei (%),[11],8%
same,Population Tubulin-Different-Phenotype (%),[11],1%
same,Total Cell Count,[11],478
same,Population Apoptotic (%),[12],100%
same,Population Fragmented Nuclei (%),[12],13%
same,Population Healthy Nuclei (%),[12],77%
same,Population Membrane Permeable-Phenotype (%),[12],6%
same,Population Mitochondria Different-Phenotype (%),[12],3%
same,Population Mitotic Cells (%),[12],0%
same,Population Tubulin-Different-Phenotype (%),[12],2%
same,Total Cell Count,[12],242
